# Published values pooled from the literature.
Compound,cell line,assay,conditions,IC50
C(=C\c1c[nH]c2ccccc12)/c1cc(/C=C/c2cccs2)[nH]n1,CHO-K1,"cell growth or viability, SRB",72 h,16.2 µM
COc1cc(/C=C/C(=O)CC(=O)/C=C/c2ccc(O)c(OC)c2)ccc1O,CHO-K1,"cell growth or viability, SRB",72 h,33.5 µM
CSc1ccc(-c2nc3ccc(C)cc3[nH]2)cc1,human Rhabdomyosarcoma cell,"cell growth or viability, MTT",48 h,39 µM
COc1cc(/C=C/c2cc(/C=C/c3cccc4cnccc34)[nH]n2)ccc1O,CHO-K1,"cell growth or viability, MTT",72 h,8.4 µM
Fc1ccc(-c2nc3ccccc3n2Cc2ccccc2)cc1,human Rhabdomyosarcoma cell,"cell growth or viability, MTT",,28 µM
COCCCN1C(/C=C/c2cccnc2)=CC(=O)CC1c1cccnc1 (stereo not shown),CHO-K1,"cell growth or viability, SRB",72 h,> 75 µM
Cc1ccc2nc(-c3cccc(O)c3)[nH]c2c1,human Rhabdomyosarcoma cell,"cell growth or viability, MTT",48 h,19.3 µM
CC(C)C[C@H](NC(=O)[C@H](Cc1ccccc1)NC(=O)c1cnccn1)B(O)O,OV56,"cell growth or viability, ATP luminescence",,0.011 µM
O=C(O)Cc1ccccc1Nc1c(Cl)cccc1Cl,RAW264.7,"IL-6 release, inhibitor",LPS-stimulated,10.2 µM
COc1cc(/C=C/C(=O)CC(=O)/C=C/c2ccc(O)c(OC)c2)ccc1O,CHO-K1,"cell growth or viability, MTT",72 h,44.9 µM
